Data on 22 compounds can be found in ChEMBL document CHEMBL5252662, “Rimonabant-Based Compounds Bearing Hydrophobic Amino Acid Derivatives as Cannabinoid Receptor Subtype 1 Ligands” (ACS Med Chem Lett, 2023).

The test system of experiment [1] is Mus musculus. As to the kind of experiment: Induction of food uptake in CD-1 mouse model at 10 mg/kg, ip measured after 1 hr. In kind it is functional, organism-based. In short, it runs like this:
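Mice dosed i.p. at 10 mg/kg and left 30 min. Each was then placed in an individual cage with 2 g of standard chow, and intake was measured over a 1 h test. Mean ± SEM from the same seven mice at each dose, compared with vehicle-treated animals.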

In experiment [2] the target is T1, Cannabinoid receptor 1 (Rattus norvegicus, UniProt P20272). As to the kind of experiment: Displacement of [3H]-WIN55212-2 from CB1R in rat brain membranes incubated for 60 mins by radioligand competitive binding assay. In kind it is cell membranes, Membrane.
Experiment [3] relates to Mus musculus. As to the kind of experiment: Antinociceptive activity in CD-1 mouse assessed as increase in response time to thermal nociceptive stimuli at 10 ug, icv measured after 60 mins by hot plate test. To be noted: dose 10.0 µg. In kind it is functional, organism-based. In short, it runs like this:
(§1)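 Single i.c.v. injection of 10 μg/10 μL; vehicle saline with 0.1% v/v DMSO. Response latency to thermal stimulus on hot plate recorded over time after dosing. Expressed as % maximum possible effect (%MPE) ± SEM, N = 7.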
(Thermal pain tests record how soon the animal reacts.)

Experiment [4] concerns the target Cannabinoid receptor 1 (Rattus norvegicus) (UniProt P20272). As to the kind of experiment: Agonist activity at rat brain membrane CB1 receptor assessed as stimulation of [35S]GTPgammaS binding incubated for 60 mins relative to control. In kind it is cell membranes. The settings on record: filed as agonist. In general terms: GTPγS is a poorly hydrolysed GTP analogue; its binding reports G protein activation.

For experiment [5], the target named is T1, Cannabinoid receptor 1. Nature of the experiment: Agonist activity at rat brain membrane CB1 receptor assessed as stimulation of [35S]GTPgammaS binding incubated for 60 mins. In kind it is cell membranes.
Experiment [6] concerns Mus musculus. As to the kind of experiment: Antinociceptive activity in CD-1 mouse assessed as increase in response time to thermal nociceptive stimuli at 10 ug, icv measured at 15 to 120 mins. In kind it is functional, organism-based. The settings on record: dose 10.0 µg, time lower […], time upper […]. In short, it runs like this:
as §1

Experiment [7] deals with Mus musculus. Nature of the experiment: Anti-inflammatory activity against zymosan-induced paw edema CD-1 mouse model assessed as reduction of increased paw volume at 100 ug,sc administered 30 mins prior to zymosan challenge and measured after 1 to 4 hrs. To be noted: dose 100.0 µg, time lower […], time upper […]. In kind it is functional, organism-based.

Active and inactive are the calls of the source. The calls are words filed in the database; no cut-off is given here.

As a reminder, the Ki is the equilibrium dissociation constant of an inhibitor or competing ligand from its target. The Emax is the greatest response seen or fitted, relative to the assay's reference. The term EC50 denotes the concentration giving half of the maximal effect.

T1 sequence (P20272 whole entry): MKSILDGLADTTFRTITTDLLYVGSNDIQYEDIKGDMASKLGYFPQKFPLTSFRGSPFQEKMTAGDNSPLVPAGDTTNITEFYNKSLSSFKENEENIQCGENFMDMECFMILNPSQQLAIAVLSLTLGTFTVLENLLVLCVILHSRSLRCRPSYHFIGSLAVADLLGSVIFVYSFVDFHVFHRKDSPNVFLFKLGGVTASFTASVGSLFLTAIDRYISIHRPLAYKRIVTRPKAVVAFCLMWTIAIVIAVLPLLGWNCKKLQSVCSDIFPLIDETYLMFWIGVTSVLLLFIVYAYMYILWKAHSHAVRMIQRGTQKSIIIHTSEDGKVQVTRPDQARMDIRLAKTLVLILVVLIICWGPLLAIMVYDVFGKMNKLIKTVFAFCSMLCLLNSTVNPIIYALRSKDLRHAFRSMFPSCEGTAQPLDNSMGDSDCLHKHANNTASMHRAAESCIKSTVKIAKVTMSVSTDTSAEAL
Sequence of Cannabinoid receptor 1 (Rattus norvegicus) (P20272 whole entry): as above

Turning to `COC(=O)[C@@H](NC(=O)c1nn(-c2ccc(Cl)cc2Cl)c(-n2cccc2Cl)c1C)C(C)C`, the result in experiment [1] was Active.
On to `Cc1c(C(=O)N[C@H](C(=O)O)C(C)(C)C)nn(-c2ccccc2)c1-n1cccc1`, for which the Ki entry in experiment [2] is “Not Active”.
Same read-out and setting: for `Cc1c(C(=O)N[C@H](C(=O)O)C(C)C)nn(-c2ccc(Cl)cc2Cl)c1-n1cccc1Cl` the value was “Not Active”; for `Cc1c(C(=O)N[C@H](C(=O)O)C(C)C)nn(-c2ccccc2)c1-n1cccc1`, “Not Active”.
For `COC(=O)[C@@H](NC(=O)c1nn(-c2ccc(Cl)cc2)c(-n2cccc2)c1C)C(C)(C)C`, the outcome in experiment [1] was inactive.
For `CC(C)[C@H](NC(=O)c1cc(-n2cccc2)n(-c2ccc(Cl)cc2)n1)C(=O)O`, in experiment [2], the Ki entry is given as “Not Active”.
In the case of `Cc1c(C(=O)N[C@H](C(N)=O)C(C)(C)C)nn(-c2ccc(Cl)cc2)c1-n1cccc1`, the outcome in experiment [1] was inactive.
Regarding `CC(C)(C)[C@H](NC(=O)c1cc(-n2cccc2)n(-c2ccccc2)n1)C(=O)O`, the inhibition constant (Ki) entry in experiment [2] is listed as “Not Active”.
Regarding `Cc1c(C(=O)c2cccc3ccccc23)c2cccc3c2n1[C@H](CN1CCOCC1)CO3`, in experiment [3], the outcome was Active.
As to `COC(=O)[C@@H](NC(=O)c1cc(-n2cccc2)n(-c2ccc(Cl)cc2)n1)C(C)C`, the outcome in experiment [1] was inactive.
For the compound `CC(C)(C)[C@H](NC(=O)c1cc(-n2cccc2)n(-c2ccc(Cl)cc2)n1)C(=O)O`, the inhibitory constant (Ki) result in experiment [2] is “Not Active”.
Still for that read-out and setting: to `CNC(=O)[C@@H](NC(=O)c1nn(-c2ccc(Cl)cc2Cl)c(-n2cccc2Cl)c1C)C(C)(C)C` belongs “Not Active”.
As for `Cc1c(C(=O)N[C@H](C(N)=O)C(C)C)nn(-c2ccc(Cl)c(Cl)c2)c1-n1cccc1Cl`, in experiment [4], the maximum response (Emax) amounted to 60%. Besides, the Ki in experiment [2] (read-out: Ki) worked out at 446 nM. In addition, in experiment [5], the concentration giving a half-maximal response (EC50) was 849 nM.
Regarding `Cc1c(C(=O)N[C@H](C(=O)O)C(C)(C)C)nn(-c2ccc(Cl)cc2Cl)c1-n1cccc1Cl`, the Ki entry in experiment [2] is “Not Active”.
In the case of `Cc1c(C(=O)N[C@H](C(N)=O)C(C)(C)C)nn(-c2ccc(Cl)c(Cl)c2)c1-n1cccc1Cl`, in experiment [1], the outcome was inactive. For the same compound, in experiment [4], the Emax stood at 70%. Moreover, in experiment [2] (read-out: Ki), the Ki came to 45 nM. For the same compound, the EC50 in experiment [5] is 1870 nM.
On to `CC(C)[C@H](NC(=O)c1cc(-n2cccc2)n(-c2ccccc2)n1)C(N)=O`, for which, in experiment [2], the Ki entry is “Not Active”.
With `Cc1c(C(=O)N[C@H](C(N)=O)C(C)(C)C)nn(-c2ccccc2)c1-n1cccc1`, the outcome in experiment [1] was inactive.
On the same count and under the same terms, for `COC(=O)[C@@H](NC(=O)c1cc(-n2cccc2)n(-c2ccc(Cl)cc2)n1)C(C)(C)C` the value was “inactive”.
`Cc1c(C(=O)N[C@H](C(=O)O)C(C)C)nn(-c2ccc(Cl)cc2)c1-n1cccc1`: in experiment [2], the Ki result is given as “Not Active”.
Consider `COC(=O)[C@@H](NC(=O)c1cc(-n2cccc2)n(-c2ccccc2)n1)C(C)(C)C`, for which, in experiment [1], the result was Active.
Turning to `CC(C)[C@H](NC(=O)c1cc(-n2cccc2)n(-c2ccccc2)n1)C(=O)O`, the Ki entry in experiment [2] is given as “Not Active”.
As to `CNC(=O)[C@@H](NC(=O)c1nn(-c2ccc(Cl)cc2)c(-n2cccc2)c1C)C(C)(C)C`, the result in experiment [1], in experiment [6] and in experiment [7] was Active.
